Legend:
[1] = system: Rattus norvegicus; assay: Antihypertensive activity expressed as change in mean arterial blood pressure (MABP) in spontaneously hypertensive rats (SHR), at 3-6h after 30 mg/kg oral administration; assay type: functional, Artery
Method in brief: (§1)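 Adult male SHR, catheter implanted in carotid artery or abdominal aorta under anesthesia at least 24 h before dosing. Baseline pressure recorded 1-1.5 h. Compound given orally at 30 mg/kg as solution or suspension in 0.5% Tween 80/distilled H2O (v/v) or other vehicle. MABP read at 0.5, 1, 1.5, 2, 3, 4, 5 and 6 h. Average percent change from predose calculated per period. Paired one-tailed t test, p < 0.05. n = 3-6 rats unless noted.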

[2] = system: Rattus norvegicus; assay: Antihypertensive activity expressed as change in mean arterial blood pressure (MABP) in spontaneously hypertensive rats (SHR),at 0.5-2h after 30 mg/kg oral administration; assay type: functional, Artery; method in brief: as §1
[3] = organism: Oryctolagus cuniculus; assay: Calcium channel-blocking activity by determined by ability to antagonize calcium-induced contractions of isolated rabbit aortic strips; assay type: functional; conditions: Aorta, read-out: pA2 (converted)
Method in brief: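 Rabbit aortic strips were bathed in turn in CaCl2-containing buffer, CaCl2-free buffer, then depolarizing (KCl) CaCl2-free buffer. Cumulative CaCl2 addition induced contractions, recorded with force-displacement transducers. Responses were compared without and with 1–100 nM test compound. pA2 was calculated by the Van Rossum method from at least three tissues.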

SMILES: Fc1ccc(C(c2ccc(F)cc2)C2CCN(CCCSc3ccccc3)CC2)cc1
- Change [1]: -3%
- Change [2]: -5%
- Kb [3]: 3.16 nM

SMILES: COc1cc(C(C)=O)ccc1OCCN1CCC(C(c2ccc(F)cc2)c2ccc(F)cc2)CC1
- Change [1]: 0%
- Change [2]: -4%
- Kb [3]: 6.31 nM

SMILES: COc1cc(C(C)=O)ccc1OCCCN1CCC(C(N)(c2ccc(F)cc2)c2ccc(F)cc2)CC1
- Change [1]: -10%
- Change [2]: 1%
- Kb [3]: 31.6 nM

SMILES: COc1cc(C(C)=O)ccc1OCCCN1CCC(Cc2ccc(F)cc2)CC1
- Change [1]: -4%
- Change [2]: -7%
- Kb [3]: 20 nM

SMILES: COc1ccc(OCCCN2CCC(C(c3ccc(F)cc3)c3ccc(F)cc3)CC2)cc1
- Change [1]: -3%
- Change [2]: -2%
- Kb [3]: 2.51 nM

SMILES: CC(=O)Nc1ccc(OCCCN2CCC(C(c3ccc(F)cc3)c3ccc(F)cc3)CC2)cc1
- Change [1]: -12%
- Change [2]: -12%
- Kb [3]: 12.6 nM

SMILES: COc1cc(C(C)=O)ccc1OCCCN1CCC(C(O)(c2ccc(F)c(F)c2)c2ccc(F)c(F)c2)CC1
- Change [1]: -24%
- Change [2]: -5%
- Kb [3]: 2.51 nM

SMILES: COc1cc(C(C)=O)ccc1OCCCN1CCC(C(O)(c2ccc(F)cc2)c2ccc(F)cc2)CC1
- Change [1]: -9%
- Change [2]: -5%
- Kb [3]: 10 nM

SMILES: COc1cc(C(C)=O)ccc1OCCCN1CCC(C(c2ccccc2)c2ccccc2)CC1
- Change [1]: -12%
- Change [2]: -20%
- Kb [3]: 6.31 nM

SMILES: Fc1ccc(C(c2ccc(F)cc2)C2CCN(CCOc3ccc4ccccc4c3)CC2)cc1
- Change [1]: -30%
- Change [2]: -16%
- Kb [3]: 3.98 nM

SMILES: COc1cc(C(C)=O)ccc1OCCCCN1CCC(C(c2ccc(F)cc2)c2ccc(F)cc2)CC1
- Change [1]: -21%
- Change [2]: -16%
- Kb [3]: 2.51 nM

SMILES: COc1cc(C(C)=O)ccc1OCCCN1CCCC(C(C#N)(c2ccc(F)cc2)c2ccc(F)cc2)C1 (configuration not stated)
- Change [1]: 9%
- Change [2]: 5%
- Kb [3]: 7.94 nM

SMILES: COc1cc(C(C)=O)ccc1OCCCN1CCC(C(c2ccc(F)cc2)c2ccc(F)cc2)CC1
- Change [1]: -22%
- Change [2]: -15%
- Kb [3]: 1.58 nM

SMILES: Fc1ccc(C(c2ccc(F)cc2)C2CCN(CCCOc3ccc(Br)cc3)CC2)cc1
- Change [1]: -17%
- Change [2]: -3%
- Kb [3]: 1.58 nM

SMILES: N#Cc1ccc(OCCCN2CCC(C(c3ccc(F)cc3)c3ccc(F)cc3)CC2)cc1
- Change [1]: -11%
- Change [2]: 8%
- Kb [3]: 5.01 nM

SMILES: COc1cc(C(C)=O)ccc1OCCCCCCN1CCC(C(c2ccc(F)cc2)c2ccc(F)cc2)CC1
- Change [1]: -22%
- Change [2]: -10%
- Kb [3]: 6.31 nM

SMILES: Fc1ccc(C(c2ccc(F)cc2)C2CCN(CCCCc3ccccc3)CC2)cc1
- Change [1]: -9%
- Change [2]: -5%
- Kb [3]: 2.51 nM

SMILES: Nc1ccc(OCCCN2CCC(C(c3ccc(F)cc3)c3ccc(F)cc3)CC2)cc1
- Change [1]: -8%
- Change [2]: -5%
- Kb [3]: 31.6 nM

SMILES: COc1cc(C(C)=O)ccc1OCCCN1CCC(C(c2cccc(F)c2)c2cccc(F)c2)CC1
- Change [1]: -9%
- Change [2]: -11%
- Kb [3]: 3.16 nM

SMILES: COc1cc(C(C)O)ccc1OCCCN1CCC(C(c2ccc(F)cc2)c2ccc(F)cc2)CC1 (configuration not stated)
- Change [1]: -9%
- Change [2]: -14%
- Kb [3]: 10 nM

SMILES: COc1ccc(C(c2ccc(OC)cc2)C2CCN(CCCOc3ccc(C(C)=O)cc3OC)CC2)cc1
- Change [1]: 1%
- Change [2]: 2%
- Kb [3]: 10 nM

SMILES: CCc1ccc(OCCCN2CCC(C(c3ccc(F)cc3)c3ccc(F)cc3)CC2)c(OC)c1
- Change [1]: -7%
- Change [2]: -9%
- Kb [3]: 2.51 nM

SMILES: CC(C)(C)c1ccc(OCCCN2CCC(C(c3ccc(F)cc3)c3ccc(F)cc3)CC2)cc1
- Change [1]: -10%
- Change [2]: -15%
- Kb [3]: 1 nM

SMILES: Fc1ccc(OCCCN2CCC(C(c3ccc(F)cc3)c3ccc(F)cc3)CC2)cc1
- Change [1]: -6%
- Change [2]: -2%
- Kb [3]: 1.26 nM

SMILES: COc1cc(C(C)=O)ccc1OCCCN1CCC(=C(c2ccc(F)cc2)c2ccc(F)cc2)CC1
- Change [1]: -12%
- Change [2]: -9%
- Kb [3]: 3.98 nM

SMILES: COc1cc(C(C)=O)ccc1OCCCN1CCCC(CC(C#N)(c2ccc(F)cc2)c2ccc(F)cc2)C1 (configuration not stated)
- Change [1]: -5%
- Change [2]: 2%
- Kb [3]: 12.6 nM

SMILES: CN(CCCN1CCC(C(c2ccc(F)cc2)c2ccc(F)cc2)CC1)c1ccccc1
- Change [1]: -6%
- Change [2]: -3%
- Kb [3]: 2 nM

SMILES: COc1ccc([C@@H]2Sc3ccccc3N(CCN(C)C)C(=O)[C@@H]2OC(C)=O)cc1 [DILTIAZEM]
- Change [1]: -13%
- Change [2]: -14%
- Kb [3]: 20 nM

SMILES: Fc1ccc(C(c2ccc(F)cc2)N2CCN(C/C=C/c3ccccc3)CC2)cc1 [FLUNARIZINE]
- Change [1]: -1%
- Change [2]: -1%
- Kb [3]: 5.01 nM
